Most compounds without a hit are left out; they make up all but 3.3% or so of the library.
FXN GAA850 act: FXN promoter activators, primary screen, cell-based, luciferase luminescence, HEK293 lucGAA850 | activation, % at 6 µM | HEK293 lucGAA850 FXN promoter luciferase reporter, 24 h; percent of 10 µM SAHA response | 360,000 tested, 0.56% active | AID 540364, 2011;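 active means activation above the average of all compounds screened plus 3 SD, cutoff fixed separately per campaign, cut at about 7.5% in these data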;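 further: 0% = DMSO wells and 100% = 10 µM SAHA wells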
AHR act: AHR activators, primary screen, cell-based, luminescence, luciferase reporter, human; AHR-responsive luciferase reporter cells; 320,000 tested, 2.5% active; AID 2796, 2010; activation, % at 5 µM; Aryl hydrocarbon receptor (Homo sapiens), P35869; in the data active means activation above about 47%;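 further: 0% = vehicle wells and 100% = reference agonist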
Target sequence (P35869 whole entry, looked up): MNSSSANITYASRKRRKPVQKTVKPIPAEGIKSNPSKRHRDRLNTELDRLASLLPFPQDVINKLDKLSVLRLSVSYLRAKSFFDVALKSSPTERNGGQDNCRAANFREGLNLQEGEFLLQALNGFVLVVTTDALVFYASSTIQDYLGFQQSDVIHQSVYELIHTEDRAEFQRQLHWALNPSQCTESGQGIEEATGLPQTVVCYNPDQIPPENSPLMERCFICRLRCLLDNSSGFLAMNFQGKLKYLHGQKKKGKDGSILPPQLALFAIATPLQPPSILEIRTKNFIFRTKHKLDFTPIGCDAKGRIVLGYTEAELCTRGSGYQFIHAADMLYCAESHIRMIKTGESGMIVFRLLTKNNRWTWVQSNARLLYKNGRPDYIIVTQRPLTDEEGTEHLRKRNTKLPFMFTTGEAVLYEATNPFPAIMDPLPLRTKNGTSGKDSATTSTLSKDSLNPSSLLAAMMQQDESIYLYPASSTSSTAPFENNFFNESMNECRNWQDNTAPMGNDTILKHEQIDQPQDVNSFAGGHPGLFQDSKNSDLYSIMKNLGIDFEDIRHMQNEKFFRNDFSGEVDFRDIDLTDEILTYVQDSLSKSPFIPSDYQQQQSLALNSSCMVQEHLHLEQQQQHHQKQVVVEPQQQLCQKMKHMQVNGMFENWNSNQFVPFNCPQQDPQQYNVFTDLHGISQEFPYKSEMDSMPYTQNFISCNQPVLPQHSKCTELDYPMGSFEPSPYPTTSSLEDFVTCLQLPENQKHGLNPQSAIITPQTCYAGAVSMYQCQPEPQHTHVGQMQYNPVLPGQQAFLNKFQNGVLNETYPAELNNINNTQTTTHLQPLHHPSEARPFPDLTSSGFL
STAT3 act: IL-6 driven STAT3 reporter potentiators, primary screen, U3A cells, luciferase, luminescence, MLSCN library; IL-6 STAT3-luciferase reporter; 100% = signal with IL-6 EC80 alone; activation (% of control), % at 5.6 µM; 190,000 tested, 0.91% active;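 active means activation above the screen-wide mean of compound activation plus 3 SD, cut at about 130% in these data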;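 further: 0% = background luminescence of wells with medium and substrate only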
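Material: STAT3-luciferase reporter U3A cells. Controls: IL-6-treated wells, 100% activation. Read-out: % activation versus median of IL-6-stimulated wells. Probe or stimulus: IL-6 stimulus at 33 ng/mL final. Timing: compound 1 h, then IL-6 6 h at 37 °C. Signal: reporter luminescence signal.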
ABCB6 inh MLPCN: ABCB6 transporter inhibitors, primary screen, K562-ABCB6 cells, flow cytometry, MLPCN library. ATP-binding cassette sub-family B member 6 (Homo sapiens), Q9NP58. K562-ABCB6 porphyrin accumulation, 1 h; stronger effect = lower value. fluorescence ratio to DMSO, % at 10 µM. 360,000 tested, 0.19% active. AID 602162, 2011;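 active means fluorescence ratio to DMSO below 75%, the collection mean minus 3 SD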;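 further: signal is porphyrin accumulated inside mitochondria; 100% equals median channel fluorescence of DMSO control wells; lower ratio means ABCB6 inhibition with less porphyrin fluorescence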
GAA30 FXN cntr: GAA30 FXN promoter activators, confirmation, counter-screen for GAA850 frataxin promoter activator project, cell-based, luminescence, HEK293, lucGAA30, triplicate; AID 588350, 2011; activation, % at 6 µM; HEK293 lucGAA30 FXN promoter luciferase, 24 h; DMSO = 0%, 5 µM ipriflavone = 100%; 1,900 tested, 66% active; shares compounds with FXN GAA850 act;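 active means mean activation above the mean of solvent-only control wells plus 3 SD, cut at about 22% in these data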;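 further: counterscreen of GAA850 promoter hits where activity marks nonselective or luminescence artifacts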
GAA850 confirm: FXN GAA850 promoter activators in reporter cells, confirmation, cell-based, luminescence, HEK293 lucGAA850, triplicate; shares compounds with FXN GAA850 act; HEK293 lucGAA850 FXN promoter luciferase reporter, 24 h; 100% = activation by SAHA; activation, % at 6 µM; 1,900 tested, 86% active; AID 588351, 2011;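 active means mean activation above a set limit taken from the primary screen, cut at about 8% in these data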;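 further: 0% = DMSO wells and 100% = 10 µM SAHA wells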
Starred values were filed as active, the others as inactive; . = no result shown.

SMILES	FXN GAA850 act	AHR act	STAT3 act	ABCB6 inh MLPCN	GAA30 FXN cntr	GAA850 confirm
CC(C)C[C@@]12C(=O)N(c3cccc(Cl)c3)C(=O)N1[C@H](c1ccc(Br)cc1)[C@@H]1C(=O)N(C(C)(C)C)C(=O)[C@@H]12	15*	2	.	94	33*	18*
O=C(O)c1cnn(-c2nc(-c3ccc(Cl)c(Cl)c3)cs2)c1C(F)(F)F	8.1*	3	.	96	60*	32*
COC(=O)c1c(-c2ccccc2)csc1NC(=O)c1ccco1	11*	-1	95	86	110*	45*
COc1ccc(C(C)(C)C)cc1NC(=O)c1cc(S(=O)(=O)N(C)C)ccc1N1CCCC1	15*	2	111	100	-3	9.3*
CC1CCCc2sc3nc(N4CCN(CCO)CC4)n4ncnc4c3c21 (stereo not drawn)	8.1*	31	104	95	33*	21*
CCOC(=O)CCCCC1C(CCCC(=O)OCC)C=NN1C (stereo not drawn)	-3	.	.	103	.	.
CCC1CCCN1Cn1cnc2c([nH]c3ccc(OC)cc32)c1=O (stereo not drawn)	-1	3	96	97	.	.
CC(=O)OC1CCC2(C)C(COc3ccc4ccc(=O)oc4c3)C(C)(O)CCC2C1(C)C (stereo not drawn)	12*	2	116	97	-4	17*
Cc1cc(C)c(C#N)c(Oc2ccc(O)cc2)n1	0	2	93	110	.	.
COc1ccc(OC)c(NC(=O)C2CCCN(S(=O)(=O)c3c(C)nn(C)c3C)C2)c1 (stereo not drawn)	14*	0	.	101	22	9.3*
O=C(N(c1ccccn1)c1ccccn1)C12CC3CC(CC(Cl)(C3)C1)C2	8.4*	0	97	97	18	6
O=C(OCC1CC(c2ccccc2Cl)=NO1)c1ccc(Br)cc1 (stereo not drawn)	7.6*	3	106	101	11	5
CC[C@@]12C(=O)N(c3cccc(C)c3)C(=O)N1[C@H](c1ccc(Br)cc1)[C@@H]1C(=O)N(C(C)(C)C)C(=O)[C@@H]12	16*	2	.	103	23*	11*
COC(=O)N(C)C[C@@H]1OCc2ccccc2-c2c(n(C)c3ccccc23)C(=O)N([C@H](C)CO)C[C@@H]1C	16*	.	.	97	33*	14*
O=c1oc2ccccc2cc1-c1nc2ccccc2o1	8.4*	16	105	91	122*	37*
O=C1[C@H]2[C@@H](C(=O)N1c1cccc3ccccc13)C1(C(=O)c3ccccc3C1=O)N1CCC[C@@H]21	9.4*	5	95	100	37*	16*
Cn1c2ccccc2c(=O)c2ccc(NCc3ccc4c(c3)OCO4)cc21	11*	.	.	102	71*	27*
CCC/C=C/c1ccc(CN2C(C(C)C)C(=O)N(Cc3cn(CC4CCCCC4)nn3)CCS2(=O)=O)cc1 (stereo not drawn)	7.9*	.	.	91	5	-1
COc1cc2c(cc1OC)/C(=C/C(=O)c1ccc(C)cc1)NCC2	8.2*	.	.	104	37*	24*
O=C(NCc1cccnc1)C(=O)Nc1ccc([N+](=O)[O-])cc1	2	23	99	96	.	.
CS(=O)(=O)N(CC(=O)Nc1c(F)cccc1F)c1ccc(C23CC4CC(CC(C4)C2)C3)cc1	5	4	106	100	.	.
O=C(NCCN1CCC(n2c(=O)[nH]c3ccccc32)CC1)c1ccc(OC(F)(F)F)cc1	.	.	.	100	.	.
O=C1C2C3C=CC(C3)C2C(=O)N1c1cccc2ccccc12 (stereo not drawn)	1	3	.	99	.	.
Cc1ccc(C)c(N2CCN(C(=O)Cc3ccc(NC4=NC5CS(=O)(=O)CC5S4)cc3)CC2)c1 (stereo not drawn)	-1	0	.	97	.	.
O=C(NCCc1ccccc1)c1ccc(-c2ccc(F)c(F)c2)c2ccoc12	-1	.	.	103	.	.
SMILES	FXN GAA850 act	AHR act	STAT3 act	ABCB6 inh MLPCN	GAA30 FXN cntr	GAA850 confirm
CC1CCc2c(C(=O)NCCCN3CCOCC3)csc2C1 (stereo not drawn)	2	0	98	91	.	.
COc1cccc(NC(=O)Nc2cc(C)ccc2F)c1	8.2*	18	94	92	80*	25*
CCN(CC)S(=O)(=O)c1cc(NC(=O)CSc2nc3c(cc2C#N)C(=O)CC(C)(C)C3)ccc1C	10*	-2	108	95	6	3
COc1ccccc1OCC(=O)N/N=C/c1cccc2cccnc12	1	5	.	99	.	.
Cc1cc(Nc2ccc(Cl)cc2)nc(NCc2ccccc2)n1	14*	32	100	94	17	10*
COc1ccc(S(=O)(=O)N2CCOCC2)cc1NC(=O)CN1C(=O)NC2(CCC(C)CC2)C1=O (stereo not drawn)	1	.	.	93	.	.
C/C(=N\NC(=O)c1sccc1C)c1ccncc1	8.2*	21	.	94	82*	32*
Cc1ccn2cc(-c3cccc(NC(=O)C(C)C)c3)nc2c1	4	6	88	93	.	.
CCc1nc2c(OCc3ccc(Cl)cc3)cccn2c1N(C)C(=O)c1ccncc1	0	.	.	91	.	.
CC[C@@]1(C(=O)OC)N[C@H](CN(C)C(=O)COc2ccccc2)[C@@H]2C(=O)N(Cc3ccccc3)C(=O)[C@@H]21	9.5*	-2	.	87	18	7
CNC(=O)CC(C(=O)O)c1ccc(OC(C)C)cc1 (stereo not drawn)	-1	1	104	106	.	.
CCN1CCN(C(=O)c2oc(=O)c3ccccc3c2-c2ccc(C)cc2)CC1	15*	0	104	105	7	3
COC(=O)c1c(NC(=O)Cc2cccs2)sc(C(=O)N2CCCCC2)c1C	9.2*	2	108	94	8	9.3*
CC(=O)c1oc2ccccc2c1N	1	7	104	94	.	.
C=C1CC(Cn2cc(Br)c(=O)[nH]c2=O)(c2ccc(-c3ccccc3)cc2)OC1=O (stereo not drawn)	11*	.	.	92	-62	52*
Cc1nc(NC(=O)c2ccco2)sc1C(=O)O	0	8	.	96	.	.
COc1ccc(OC)c2nc3c(C(=O)NCCN(C)C)cccc3nc12	15*	.	.	95	3	79*
O=C(CN(C1CCCCC1)S(=O)(=O)c1ccccc1)NCC1CCCO1 (stereo not drawn)	-1	.	.	95	.	.
COC(=O)c1cnn2c(C(F)(F)F)cc(-c3ccccc3)nc12	2	2	93	100	.	.
COc1ccc(S(=O)(=O)N2CCCN(S(=O)(=O)c3ccc(OC)c(C)c3)CC2)cc1C	8.3*	0	95	97	30*	17*
